APJ ag = APJ receptor agonism; P35414; CHO-K1 APJ PathHunter beta-arrestin, luminescence; 0% DMSO wells, 100% apelin; activation, % at 20 µM; 0.11% of 330,000 active;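 active means activation more than six SD over the plate average, tested at 20 µM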;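 further: 0% = DMSO alone and 100% = apelin-13 at 10 nM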
Target sequence (P35414 whole entry, looked up): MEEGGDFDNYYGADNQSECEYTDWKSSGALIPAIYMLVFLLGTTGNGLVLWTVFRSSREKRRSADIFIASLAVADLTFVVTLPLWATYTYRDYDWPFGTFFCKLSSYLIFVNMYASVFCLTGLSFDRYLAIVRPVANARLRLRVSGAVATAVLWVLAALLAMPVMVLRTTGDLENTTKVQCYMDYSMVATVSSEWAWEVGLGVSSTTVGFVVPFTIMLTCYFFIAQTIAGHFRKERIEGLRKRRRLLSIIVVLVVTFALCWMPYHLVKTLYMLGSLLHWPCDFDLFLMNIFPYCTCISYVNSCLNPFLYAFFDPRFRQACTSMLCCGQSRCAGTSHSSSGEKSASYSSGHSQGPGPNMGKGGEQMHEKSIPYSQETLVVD
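Assay system: engineered CHO-K1 APJ arrestin reporter cells; Amount: 1000 CHO-K1 reporter cells seeded per well; Dosing: one dose, 20 µM compound, 1% DMSO; Times: compound stimulation 90 min at 25 °C, detection 60 min; Measured by: luminescent beta-gal fragment complementation, chemiluminescent substrate; Read-out: APJ–arrestin association signal; Controls: DMSO vs Apelin-13 10 nM.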
APJ antagonist = APJ receptor antagonism; 0.32% of 330,000 active; inhibition, % at 20 µM; CHO-K1 APJ beta-arrestin complementation, luminescence;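 active means inhibition above about 40% at 20 µM, limit read from the data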;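 further: cells challenged with 10 nM apelin-13 agonist together with compound; plate controls were apelin-13 plus DMSO wells for no effect and DMSO wells lacking apelin-13 for full effect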
CXCR6 block = CXCR6 (human) receptor inhibition; O00574; CHO-K1 PathHunter CXCR6 beta-arrestin, luminescence; inhibition, % at 20 µM; 0.36% of 360,000 active; AID 602244; in the data active means inhibition above about 34%, passing the limit was not always enough;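 further: antagonist mode with CXCL16 agonist at 10 nM final; 0% = 10 nM CXCL16 with DMSO and 100% = unstimulated wells without agonist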
EBI2 block = antagonists of human EBI2 receptor; P32249; EBI2 beta-arrestin recruitment, luminescence, 7a,25-OHC stimulated; inhibition, % at 5 µM; 0.81% of 360,000 active; in the data active means inhibition above about 38%;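 further: enzyme fragment complementation signal reports receptor beta-arrestin coupling in cells; 0% = agonist plus DMSO wells and 100% = wells without agonist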
CCR6 antagonist = antagonists of human CCR6 receptor. 0.49% of 340,000 active. inhibition, % at 20 µM. CHO-K1 CCR6 PathHunter beta-arrestin, luminescence, CCL20-stimulated. P51684. AID 493098;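 active means compounds whose inhibition of the agonist-driven luminescence signal at 20 µM reaches about 50%, limit read from the data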;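 further: cells stimulated with CCL20 at 14 nM final; plate controls were DMSO with CCL20 for no effect and DMSO without agonist for full effect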
CXCR6 antag conf = CXCR6 antagonism confirmation, single concentration; 65% of 700 active; AID 602409; inhibition, % at 20 µM; shares compounds with CXCR6 block; CHO-K1 CXCR6 PathHunter beta-arrestin, luminescence;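 active means mean inhibition over four retests above 40%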;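 further: receptor stimulated with 10 nM CXCL16 agonist; beta-galactosidase fragment complementation upon beta-arrestin recruitment to receptor; plate controls were CXCL16 plus DMSO for no effect and DMSO without CXCL16 for full effect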
Active calls of the source: *; · = no result shown. Shown are actives, neighbours in structure and some others; about 1.5% of the full set was active somewhere.

SMILES	APJ ag	APJ antagonist	CXCR6 block	EBI2 block	CCR6 antagonist	CXCR6 antag conf
Cc1cccc(C(=O)NCC(=O)N2CCCC2)c1	-0.2	11.8	40.3*	-13.2	-0.3	5.0
O=C(c1ccccc1F)N1CCN(c2ccc([N+](=O)[O-])cc2-n2cccc2)CC1	-4.4	14.9	12.6	7.2	22.1	·
Cc1ccc([C@H]2N[C@]3(CCCN(Cc4ccc(Cl)cc4)C3=O)[C@H]3C(=O)N(C)C(=O)[C@@H]23)cc1	·	·	2.7	-1.0	·	·
Cc1[nH]n2c(=O)cc(-c3ccc([N+](=O)[O-])cc3)nc2c1-c1ccccc1	-2.5	16.9	58.7*	8.2	·	52.2*
COc1ccc2nc(C)cc(Nc3ccc(C)cc3)c2c1	-1.8	3.9	58.5*	16.0	11.7	1.3
O=C(NCCCN1CCOCC1)c1cc2c(s1)CSC2	-2.6	12.8	43.9*	5.0	-6.6	-8.8
CS(=O)(=O)c1ccc2nc(NC(=O)CN3CCN(Cc4ccccc4)CC3)sc2c1	2.8	11.2	40.1*	-0.3	1.9	9.3
COc1cccc(/C=C2/CCC(CN(C)C)C2=O)c1 (stereo not given)	·	·	71.2*	23.4	91.8*	53.7*
Cc1ccc(S(=O)(=O)Nc2ccc3c(c2)C(=O)N([C@@H](C)CO)C[C@@H](C)[C@@H](CN(C)CC2CC2)OCCCC[C@@H](C)O3)cc1	·	·	-5.1	0.4	·	·
CN1CCN(S(=O)(=O)c2cc([N+](=O)[O-])ccc2N/N=C/c2ccc(Cl)cc2)CC1	4.3	7.6	3.0	-9.4	-2.9	·
O=C(/C=C/c1ccc(Cl)cc1)N(c1ccccn1)C1CCCCC1	-3.9	9.2	59.1*	16.0	19.8	8.5
COc1ccc(C[C@@H]2OC3(C=CC(=O)C=C3)O[C@H]2Cc2ccc(OC)cc2)cc1	·	·	83.3*	87.8*	106.8*	83.7*
COc1ccc(Cn2cc(CN3CC(N4CCN(C)CC4)CS3(=O)=O)nn2)cc1 (stereo not given)	·	·	5.5	-8.3	·	·
O=C(Nc1cc(C(F)(F)F)ccc1N1CCCCC1)C1=COCCO1	·	·	8.1	6.4	·	·
CN1CCN(c2ncnc3c2ncn3[C@H]2CN(Cc3cccnc3)C[C@@H](CO)O2)CC1	·	·	3.2	-0.7	·	·
COc1ccc(CNC(=O)C23CN(Cc4ccccc4)CC2C(c2ccc([N+](=O)[O-])cc2)=NO3)cc1 (stereo not given)	7.5	3.8	-0.3	-9.2	-6.8	·
O=C(COc1ccc(Cl)cc1)N/N=C/c1cccc2cccnc12	0.5	8.1	43.7*	25.1	·	55.9*
Cc1cccc(NC(=S)N/N=C/c2ccc([N+](=O)[O-])s2)c1	-5.2	17.5	56.2*	31.5	·	53.1*
Cc1nnc(NC(=O)c2cc(-c3ccncc3)nc3c(C)cccc23)s1	11.7	-35.4	45.4*	-5.0	-1.7	20.7
CC1=NOC(=O)/C1=C\c1ccc(-c2ccc(Br)cc2C(=O)O)o1	0.3	-15.4	8.5	-2.6	4.8	·
CC(O)CN(CC(C)O)c1ccc2c(c1)Cc1cc([N+](=O)[O-])ccc1-2 (stereo not given)	·	·	37.9*	10.5	55.4*	41.3*
O=C(Nc1ccccc1)Nc1nnc([C@H]2C[C@H](O)[C@@H](CO)O2)s1	·	·	1.5	-9.4	·	·
COc1cccc(-c2cnc(C(O)c3ccc(C(C)(C)C)cc3)[nH]2)c1 (stereo not given)	·	·	0.9	19.8	·	·
Cc1ccc(NC(=S)NNC(=S)NNc2ccccc2)cc1C	·	·	39.6*	26.1	·	36.6
CCc1ccc2c(c1)/C(=C/C(=O)c1cccs1)C(=O)N2	2.8	-1.5	40.6*	66.6*	44.7	24.8
SMILES	APJ ag	APJ antagonist	CXCR6 block	EBI2 block	CCR6 antagonist	CXCR6 antag conf
CC1=NN(/C(=N\c2nnc(C)s2)Nc2ccc(C(C)(C)C)cc2)[C@H](c2ccc(C)cc2)S1	-5.9	25.0	39.9*	6.8	27.2	18.8
Cn1nc([N+](=O)[O-])nc1Sc1cccc2cccnc12	-2.3	-3.9	43.5*	-6.3	38.0	40.8*
CC(C)CC1C(=O)N(Cc2cn(CC3CCCCC3)nn2)CCS(=O)(=O)N1Cc1ccc(-c2ccc(Cl)c(Cl)c2)cc1 (stereo not given)	·	·	103.7*	17.0	·	15.2
COc1ccc([C@H]2CC(=O)C[C@@H](CCn3nnc4ccccc43)O2)cc1	·	·	-7.2	6.3	·	·
CC(=O)Nc1ccc(S(=O)(=O)N(C)CC(=O)N/N=C/c2ccc(C(=O)O)cc2)cc1	-0.6	-10.5	87.5*	-13.0	-6.0	-2.6
O=C(Nc1ccccc1)Nc1ncc(C(F)(F)F)cc1Cl	·	·	1.6	-6.3	·	·
CCC(C)C(CO)NCCCn1cnc2c(OC)ncnc21 (stereo not given)	·	·	43.3*	-7.4	·	8.9
O=C(c1ccc2c(c1)OCO2)N1CCN(S(=O)(=O)c2ccccc2)CC1	-2.1	-39.3	-14.8	2.7	-1.7	·
CCOC(=O)c1ccc(NC(=O)c2nc(S(=O)(=O)Cc3ccccc3)ncc2Cl)cc1	-3.0	34.5	69.8*	41.6*	88.9*	73.0*
CCCCn1c(N)c(C(=S)NC(=O)CC(C)(C)C)c(=O)n(C)c1=O	-2.1	37.6	38.9*	-5.2	·	35.0
Cc1cccc(C)c1-c1ccc(CN2C(CC(C)C)C(=O)N(Cc3cn(CC4CCCCC4)nn3)CCS2(=O)=O)cc1 (stereo not given)	·	·	6.6	21.2	9.2	·
CN(CC(=O)Nc1ccc(F)cc1)C(=O)COC(=O)CN1C(=O)NC2(CCCC2)C1=O	1.1	7.6	46.4*	-13.0	2.6	16.5
CCCCc1c(Cc2ccccc2)ncn1CCc1ccccc1OC	·	·	38.4*	0.4	·	2.6
Cc1cc2nc(N3C(=O)CNC3=S)sc2cc1C	-3.5	22.0	50.0*	-8.0	·	61.3*
Cc1cc(NC(=O)CCN2CCN(C/C=C/c3ccccc3)CC2)ccc1Br	0.0	-12.5	-11.7	8.1	0.7	·
O=C(C(=O)N1CCC(c2ccccc2)CC1)c1ccc(F)c(F)c1	·	·	·	17.0	·	·
Cc1ccc(P(=O)(c2ccc(C)cc2)[C@@H](NC(c2ccccc2)c2ccccc2)c2ccccc2)cc1	·	·	40.9*	27.1	·	41.1*
O=[N+]([O-])c1ccc(Sc2nc3ccccc3o2)c([N+](=O)[O-])c1	9.2	-77.7	43.4*	-52.8	43.3	45.8*
Cc1cccc(NC(=O)/C=C/c2ccc([N+](=O)[O-])s2)c1	·	·	9.9	26.4	3.0	·
CNC(=O)C1CCC(=O)N1Cc1c[nH]c2ccccc12 (stereo not given)	·	·	4.5	-8.2	·	·
COc1ccc(/C=C/c2ccc3cccc(O)c3n2)c(OC)c1OC	-6.8	31.2	38.0*	14.9	61.3*	44.0*
O=C(N/N=C/c1ccc(-c2cccc([N+](=O)[O-])c2)o1)c1cccs1	-2.8	-0.9	-4.8	0.1	3.0	·
N#C/C(=C/c1ccc(-c2ccc([N+](=O)[O-])cc2)o1)C(=O)Nc1nc(-c2cccs2)cs1	·	·	48.5*	9.1	67.7*	44.2*

Bioassay records from PubChem.
